Results on twelve compounds are retold here after publication PMC6904115 (Neuropharmacology, 2019).

Entries after “also recorded” stand apart in the source; their conditions may differ.

The target in series [1] is T1, Y1 receptor (Rattus norvegicus, UniProt P21555).
T1 sequence (P21555 1-382): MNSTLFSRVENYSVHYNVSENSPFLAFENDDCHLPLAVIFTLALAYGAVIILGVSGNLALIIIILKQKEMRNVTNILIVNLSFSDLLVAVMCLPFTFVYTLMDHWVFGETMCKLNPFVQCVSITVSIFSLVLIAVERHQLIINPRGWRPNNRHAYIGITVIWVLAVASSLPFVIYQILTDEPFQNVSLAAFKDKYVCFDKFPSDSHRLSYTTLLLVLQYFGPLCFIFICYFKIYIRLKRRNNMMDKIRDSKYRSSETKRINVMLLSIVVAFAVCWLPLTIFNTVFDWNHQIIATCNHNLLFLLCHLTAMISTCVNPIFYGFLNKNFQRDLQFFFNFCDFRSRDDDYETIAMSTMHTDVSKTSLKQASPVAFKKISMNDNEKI
Put plainly: Y1 receptor internalization. The format is cell-based. As to conditions: for Y1 receptor internalization / NPY release by chemical stimulus, summary: spinal cord slices.

For series [2], the system named is substance P release in the dorsal horn. Conditions: ref Chen et al., cited from earlier work.
The target in series [3] is T1, Y1 receptor. The series is classed as cell-based. Conditions: with 100 nM NPY; each inhibitor 10 μM; 35 °C, 10 min.
For series [4], the target named is T1, Y1 receptor. Put plainly: Y1 receptor internalization induced by capsaicin stimulation of the dorsal root. The series is classed as cell-based. In outline: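 Rat lumbar (L2-L4) slices, 400 μm, keeping one >8 mm dorsal root; recovered 1 h at 35 °C in aCSF (5 mM KCl). Root sealed with grease into side compartment of aCSF + 1 μM capsaicin, 10 min, while slice superfused at 35 °C; 10 min further superfusion, immersion-fixed, 25 μm cryosections, Y1 antiserum 1:500, confocal. Ipsilateral vs contralateral; repeated-measures 2-way ANOVA, Holm-Sidak.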

For series [5], the system named is opioid release in spinal cord slices. As to conditions: cited from earlier work.
Series [6] relates to inhibitory interneurons in the dorsal horn. As to conditions: four classes of inhibitory interneurons; ref Polgar et al. (2013); cited from earlier work.
Series [7] deals with MOR. Conditions: ref Song and Marvizon, 2003a; cited from earlier work.
For series [8], the system named is NK1R. As to conditions: compared with endogenous opioids; ref Marvizon et al., 2003b; cited from earlier work.
Series [9] has as its target T1, Y1 receptor. The format is cell-based.

Regarding `O=C(Nc1ncnc2c1ncn2[C@@H]1O[C@@H]2COP(=O)(O)OC2C1O)c1ccccc1` (stereo in doubt) [6-Bnz-cAMP, 6-benzoyl-3′,5′-cyclic monophosphate], the “Y1 receptor internalization by protein kinase A activator” value in [1] (10 nM, 60 min, 35 °C) is on record as “induced a substantial amount of Y1 receptor internalization”. Further, in series [1], the “Y1 receptor internalization / NPY release by chemical stimulus, summary” value was “induced Y1 receptor internalization”.
`Nc1ncnc2c1nc(Br)n2[C@@H]1O[C@@H]2COP(=O)(O)O[C@H]2[C@H]1O` [8-Br-cAMP, 8-bromoadenosine-3′,5′-cyclic monophosphate]: in series [2] (dorsal horn, 2018), the “substance P release by cell-permeable cAMP analogs” value is reported as “induce substance P release”.
As for `CC(N)C(=O)N1CCCC1C#N` (stereo not drawn) [Ala-Pyrr-CN, alanine-pyrrolidine-nitrile], the “effect on NPY-induced Y1 receptor internalization” value in [3] is recorded as “did not significantly increase NPY-induced Y1 receptor internalization”.
Take `CC1(C)C(=O)N=C2C1=C(O)C(=O)c1ccccc12` [BVT948, 4-hydroxy-3,3-dimethyl-2H-benz[g]indole-2,5(3H)-dione]: the “Y1 receptor internalization after BVT948 preincubation and NMDA+D-Ser” value in series [1] (10 μM BVT948 60 min, then 10 μM NMDA + D-serine 2 min, 8 min aCSF) is listed as “also released NPY”. Further, the “substance P release by BVT948” value in series [2] (2014b, Chen et al., 2010) is recorded as “increases substance P release”.
As to `N#Cc1cc2[nH]c(=O)c(=O)[nH]c2cc1[N+](=O)[O-]` [CNQX], in series [1] (10 μM CNQX with 1 μM capsaicin, 10 min, whole slice), the “effect on capsaicin-induced Y1R internalization” value is given as “decreased the Y1R internalization induced by capsaicin to near control levels”. Also, the “effect on dorsal root capsaicin-induced Y1 internalization” value in series [4] (slice superfused with 10 μM CNQX 10 min, 1 μM capsaicin on dorsal root) was “blocked; also recorded: eliminated the effect of capsaicin”.
`[Cl-].[K+]` [KCl]: the “neurons with Y1 receptor internalization, KCl” value in [1] (30 mM KCl 2 min, then 8 min aCSF, 35 °C) is on record as greater than 80%. Further, in series [1], the “Y1 receptor internalization / NPY release by chemical stimulus, summary” value was “induced Y1 receptor internalization”. The “opioid release by KCl” value in series [5] (30 mM KCl, 2 min, spinal cord slices, ref Chen et al., 2008) was “induced abundant opioid release”.
Consider `COc1cc(CNC(=O)CCCC/C=C/C(C)C)ccc1O` [capsaicin], for which the “neurons with Y1 receptor internalization, capsaicin” value in series [1] (1 μM capsaicin, 10 min, whole slice, 35 °C) is recorded as “approximately 50%”. The “Y1 receptor internalization / NPY release by chemical stimulus, summary” value in series [1] is “induced Y1 receptor internalization”. Besides, the “Y1 receptor internalization by dorsal root capsaicin” value in series [4] (1 μM capsaicin on dorsal root (side chamber), 10 min) is on record as “induced NPY release; also recorded: evoked substantial Y1 receptor internalization, which was significantly higher than in control slices”. In addition, the “opioid release by capsaicin” value in series [5] (dorsal horn, ref Song and Marvizon, 2003b) is listed as “not opioid release”. Further, the “pERK induction” value in series [6] is “induced pERK only in the galanin and NPY neurons”.
Regarding Ile-Pro-Ile, in series [3], the “effect on NPY-induced Y1 receptor internalization” value is on record as “did not significantly increase NPY-induced Y1 receptor internalization”.
With Leu-enkephalin, the “reduction by peptidases of potency to induce MOR internalization” value in series [7] was “two orders of magnitude”.
With formalin, the “pERK induction” value in series [6] was “induced pERK only in the galanin and NPY neurons”.
In the case of substance P, the “cleavage by peptidases” value in series [8] is recorded as “much less readily”.
Take ω-conotoxin MVIIC: in series [9], the “effect on electrically evoked Y1 receptor internalization, ipsilateral” value was “decreased”.
